From ChEMBL document CHEMBL4229410, “Facile construction of fused benzimidazole-isoquinolinones that induce cell-cycle arrest and apoptosis in colorectal cancer cells” (Bioorg Med Chem, 2018)
The source made the active and inactive calls. The rule behind the calls is not given here.

Key:
[1] = target: Mitogen-activated protein kinase 9 (Homo sapiens, UniProt P45984); test: Binding affinity to full length human JNK2 (M1 to Q382 residues) expressed in mammalian expression system by KINOMEscan assay
Mitogen-activated protein kinase 9, sequence (P45984 whole entry, the tested form may be a part, canonical isoform): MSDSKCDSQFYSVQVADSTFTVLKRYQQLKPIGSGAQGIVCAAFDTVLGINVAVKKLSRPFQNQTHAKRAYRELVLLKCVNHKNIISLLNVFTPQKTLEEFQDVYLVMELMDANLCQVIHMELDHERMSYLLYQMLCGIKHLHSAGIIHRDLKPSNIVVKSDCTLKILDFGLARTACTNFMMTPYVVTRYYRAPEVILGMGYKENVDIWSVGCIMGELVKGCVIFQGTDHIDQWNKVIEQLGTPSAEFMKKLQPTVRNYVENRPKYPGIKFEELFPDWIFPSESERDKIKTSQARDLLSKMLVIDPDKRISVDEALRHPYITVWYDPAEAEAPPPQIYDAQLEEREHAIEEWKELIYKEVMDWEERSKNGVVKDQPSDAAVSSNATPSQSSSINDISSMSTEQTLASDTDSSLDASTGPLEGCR

[2] = target: Casein kinase I isoform delta (Homo sapiens, UniProt P48730); test: Inhibition of full length human CSNK1D (M1 to K409 residues) expressed in bacterial expression system assessed as residual activity at 5 uM by KINOMEscan assay relative to control
[3] = target: Tyrosine-protein kinase ABL1 (Homo sapiens, UniProt P00519); test: Inhibition of human non-phosphorylated ABL1 (S229 to K512 residues) expressed in mammalian expression system assessed as residual activity at 5 uM by KINOMEscan assay relative to control
SW-620 [4] = test: Cell cycle arrest in human SW620 cells assessed as accumulation at S-phase at 25 uM after 48 hrs by propidium iodide staining based flow cytometry (reference value: 43.72%); type: functional
SW-620 [5] = test: Inhibition of colony formation in human SW620 cells assessed as reduction in number of colonies at 25 to 75 uM treated for 48 hrs followed by compound washout and measured after 14 hrs by crystal violet staining based assay; type: functional, cell-based
[6] = target: Mast/stem cell growth factor receptor Kit (Homo sapiens, UniProt P10721); test: Inhibition of human KIT (I571 to D952 residues) expressed in bacterial expression system assessed as residual activity at 5 uM by KINOMEscan assay relative to control
Mast/stem cell growth factor receptor Kit, sequence (P10721 whole entry, the tested form may be a part): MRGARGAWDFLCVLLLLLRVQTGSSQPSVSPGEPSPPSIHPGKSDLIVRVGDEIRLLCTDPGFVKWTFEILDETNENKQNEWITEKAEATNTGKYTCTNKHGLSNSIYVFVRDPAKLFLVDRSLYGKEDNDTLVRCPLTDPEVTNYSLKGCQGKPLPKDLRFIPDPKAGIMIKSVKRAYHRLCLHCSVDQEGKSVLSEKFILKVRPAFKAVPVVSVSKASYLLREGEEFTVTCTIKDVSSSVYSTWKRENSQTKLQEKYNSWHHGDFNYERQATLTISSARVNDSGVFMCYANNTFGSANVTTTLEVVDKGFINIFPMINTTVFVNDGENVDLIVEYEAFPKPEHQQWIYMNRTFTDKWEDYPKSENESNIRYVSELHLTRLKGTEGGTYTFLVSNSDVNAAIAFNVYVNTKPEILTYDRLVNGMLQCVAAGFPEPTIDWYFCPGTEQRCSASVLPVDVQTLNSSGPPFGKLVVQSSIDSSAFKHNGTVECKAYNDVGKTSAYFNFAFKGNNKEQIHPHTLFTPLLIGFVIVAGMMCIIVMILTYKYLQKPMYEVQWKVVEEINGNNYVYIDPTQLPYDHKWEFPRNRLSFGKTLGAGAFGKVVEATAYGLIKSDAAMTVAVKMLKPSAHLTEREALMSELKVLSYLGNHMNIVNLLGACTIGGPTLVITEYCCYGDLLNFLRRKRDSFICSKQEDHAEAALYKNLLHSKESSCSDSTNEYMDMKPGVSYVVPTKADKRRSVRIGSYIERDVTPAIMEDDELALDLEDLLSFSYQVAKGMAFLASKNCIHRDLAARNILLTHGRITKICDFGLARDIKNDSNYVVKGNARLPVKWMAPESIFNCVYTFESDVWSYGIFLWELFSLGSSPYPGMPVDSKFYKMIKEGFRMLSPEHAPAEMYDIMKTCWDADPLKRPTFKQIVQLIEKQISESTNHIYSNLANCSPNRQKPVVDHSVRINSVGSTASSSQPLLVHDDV

[7] = target: Serine/threonine-protein kinase Chk1 (Homo sapiens) (UniProt O14757); test: Inhibition of human CHEK1 (M1 to G289 residues) expressed in bacterial expression system assessed as residual activity at 5 uM by KINOMEscan assay relative to control
HT-29 [8] = test: Induction of apoptosis in human HT-29 cells assessed as late apoptotic cells at 75 uM after 48 hrs by Annexin-V-FITC/propidium iodide staining based flow cytometry (reference value: 4.1%); type: functional
[9] = target: Phosphatidylinositol 4-phosphate 3-kinase C2 domain-containing subunit beta (Homo sapiens, UniProt O00750); test: Inhibition of human PIK3C2B (M1 to L1634 residues) expressed in mammalian expression system assessed as residual activity at 5 uM by KINOMEscan assay relative to control
[10] = target: RAC-alpha serine/threonine-protein kinase (Homo sapiens, UniProt P31749); test: Binding affinity to human AKT1 expressed in bacterial expression system by KINOMEscan assay
HT-29 [11] = test: Effect on total mTOR expression in human HT-29 cells up to 75 uM after 48 hrs by Western blot analysis; type: ADME, cell-based; settings: ht-29, 48 h
In short: (§1)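 HT29 or SW620 cells were treated at 0, 25, 50 and 75 μM for 48 h and lysed in RIPA with protease and phosphatase inhibitors. Protein was quantified by BCA. 50 μg lysate was run on 8–15% SDS-PAGE and transferred to PVDF. Blocking was 5% BSA/TBST for 2 h; primary antibodies were applied overnight at 4 °C, then HRP secondary 1 h at room temperature.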

[12] = target: Serine/threonine-protein kinase PLK4 (Homo sapiens, UniProt O00444); test: Binding affinity to partial length human PLK4 (M1 to S273 residues) expressed in mammalian expression system by KINOMEscan assay
Serine/threonine-protein kinase PLK4, sequence (O00444 whole entry, the tested form may be a part): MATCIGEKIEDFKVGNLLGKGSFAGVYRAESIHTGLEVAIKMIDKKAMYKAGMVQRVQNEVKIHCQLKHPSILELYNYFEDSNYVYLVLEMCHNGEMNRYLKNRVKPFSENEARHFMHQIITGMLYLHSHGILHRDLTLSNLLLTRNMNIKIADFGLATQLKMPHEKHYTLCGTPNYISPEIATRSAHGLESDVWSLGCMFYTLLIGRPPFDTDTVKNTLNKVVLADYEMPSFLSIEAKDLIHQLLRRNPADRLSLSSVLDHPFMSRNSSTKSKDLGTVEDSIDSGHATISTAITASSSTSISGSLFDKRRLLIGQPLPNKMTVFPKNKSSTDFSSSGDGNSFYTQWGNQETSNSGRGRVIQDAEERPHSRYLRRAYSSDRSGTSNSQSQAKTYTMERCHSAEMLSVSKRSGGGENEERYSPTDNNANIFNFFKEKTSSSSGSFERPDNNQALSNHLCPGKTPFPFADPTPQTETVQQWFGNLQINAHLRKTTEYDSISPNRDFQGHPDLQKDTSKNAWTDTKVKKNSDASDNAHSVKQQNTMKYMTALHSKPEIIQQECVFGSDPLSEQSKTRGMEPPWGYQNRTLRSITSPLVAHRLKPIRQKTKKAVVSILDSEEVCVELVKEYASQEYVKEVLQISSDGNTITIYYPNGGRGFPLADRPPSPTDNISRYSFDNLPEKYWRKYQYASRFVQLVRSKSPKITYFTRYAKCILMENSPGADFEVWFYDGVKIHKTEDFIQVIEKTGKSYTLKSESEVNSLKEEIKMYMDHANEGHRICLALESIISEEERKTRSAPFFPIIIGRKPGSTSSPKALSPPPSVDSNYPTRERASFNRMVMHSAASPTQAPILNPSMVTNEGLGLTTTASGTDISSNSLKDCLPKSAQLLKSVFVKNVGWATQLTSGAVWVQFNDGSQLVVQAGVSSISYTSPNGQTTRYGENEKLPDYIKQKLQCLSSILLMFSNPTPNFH

HT-29 [13] = test: Induction of apoptosis in human HT-29 cells assessed as early apoptotic cells at 75 uM after 48 hrs by Annexin-V-FITC/propidium iodide staining based flow cytometry (reference value: 1%); type: functional
[14] = target: Serine/threonine-protein kinase 32C (Homo sapiens, UniProt Q86UX6); test: Binding affinity to human YANK3 (M68 to G486 residues) expressed in bacterial expression system by KINOMEscan assay
Serine/threonine-protein kinase 32C, sequence (Q86UX6 whole entry, the tested form may be a part): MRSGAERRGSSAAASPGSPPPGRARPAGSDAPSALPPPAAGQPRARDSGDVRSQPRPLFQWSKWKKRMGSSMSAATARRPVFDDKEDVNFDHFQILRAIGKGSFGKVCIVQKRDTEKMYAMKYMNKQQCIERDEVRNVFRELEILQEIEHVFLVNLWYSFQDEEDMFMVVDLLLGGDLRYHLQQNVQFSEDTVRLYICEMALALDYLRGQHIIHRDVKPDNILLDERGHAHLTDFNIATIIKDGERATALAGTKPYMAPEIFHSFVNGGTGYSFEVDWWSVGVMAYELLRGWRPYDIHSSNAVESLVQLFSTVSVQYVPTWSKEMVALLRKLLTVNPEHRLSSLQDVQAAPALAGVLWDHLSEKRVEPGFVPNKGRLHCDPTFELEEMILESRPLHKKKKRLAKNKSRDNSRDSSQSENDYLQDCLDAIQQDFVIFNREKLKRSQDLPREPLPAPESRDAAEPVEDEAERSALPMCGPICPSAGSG

[15] = target: Receptor tyrosine-protein kinase erbB-4 (Homo sapiens, UniProt Q15303); test: Inhibition of human ERBB4 (L690 to K994 residues) expressed in bacterial expression system assessed as residual activity at 5 uM by KINOMEscan assay relative to control
Receptor tyrosine-protein kinase erbB-4, sequence (Q15303 whole entry, the tested form may be a part): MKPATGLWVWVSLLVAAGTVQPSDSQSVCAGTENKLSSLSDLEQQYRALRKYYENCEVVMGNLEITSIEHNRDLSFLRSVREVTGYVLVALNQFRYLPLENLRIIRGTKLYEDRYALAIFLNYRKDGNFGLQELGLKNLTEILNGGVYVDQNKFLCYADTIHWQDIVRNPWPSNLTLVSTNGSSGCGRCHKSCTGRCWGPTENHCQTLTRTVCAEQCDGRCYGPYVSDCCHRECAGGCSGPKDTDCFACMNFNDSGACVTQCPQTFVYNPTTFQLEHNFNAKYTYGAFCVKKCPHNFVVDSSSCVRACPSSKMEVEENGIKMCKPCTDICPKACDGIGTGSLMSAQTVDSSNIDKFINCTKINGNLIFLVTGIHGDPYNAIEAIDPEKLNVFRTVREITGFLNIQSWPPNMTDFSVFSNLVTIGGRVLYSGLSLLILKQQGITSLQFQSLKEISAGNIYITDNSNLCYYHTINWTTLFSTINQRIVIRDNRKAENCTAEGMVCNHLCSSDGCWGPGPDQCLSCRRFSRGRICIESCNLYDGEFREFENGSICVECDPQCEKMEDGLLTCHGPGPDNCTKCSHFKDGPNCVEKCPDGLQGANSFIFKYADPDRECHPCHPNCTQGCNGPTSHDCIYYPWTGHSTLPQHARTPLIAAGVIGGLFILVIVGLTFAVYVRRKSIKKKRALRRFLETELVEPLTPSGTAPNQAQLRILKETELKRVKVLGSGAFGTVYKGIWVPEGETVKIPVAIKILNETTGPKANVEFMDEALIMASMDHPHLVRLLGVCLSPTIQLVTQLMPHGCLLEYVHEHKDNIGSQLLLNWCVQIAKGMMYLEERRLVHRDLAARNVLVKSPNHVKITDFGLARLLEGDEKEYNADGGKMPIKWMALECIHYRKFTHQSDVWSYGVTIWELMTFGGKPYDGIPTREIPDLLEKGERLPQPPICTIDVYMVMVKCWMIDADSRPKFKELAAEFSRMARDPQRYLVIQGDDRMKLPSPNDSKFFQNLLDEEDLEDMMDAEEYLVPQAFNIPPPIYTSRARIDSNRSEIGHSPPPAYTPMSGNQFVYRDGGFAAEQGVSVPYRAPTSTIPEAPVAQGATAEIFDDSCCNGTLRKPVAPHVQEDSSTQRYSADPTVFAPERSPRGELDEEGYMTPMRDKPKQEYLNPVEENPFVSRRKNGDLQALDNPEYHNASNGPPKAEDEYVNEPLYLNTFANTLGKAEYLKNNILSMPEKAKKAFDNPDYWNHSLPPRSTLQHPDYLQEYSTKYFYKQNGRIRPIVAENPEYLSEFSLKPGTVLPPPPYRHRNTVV

[16] = target: Mitogen-activated protein kinase 8 (Homo sapiens, UniProt P45983); test: Inhibition of full length human JNK1 (M1 to Q384 residues) expressed in mammalian expression system assessed as residual activity at 5 uM by KINOMEscan assay relative to control
Mitogen-activated protein kinase 8, sequence (P45983 whole entry, the tested form may be a part): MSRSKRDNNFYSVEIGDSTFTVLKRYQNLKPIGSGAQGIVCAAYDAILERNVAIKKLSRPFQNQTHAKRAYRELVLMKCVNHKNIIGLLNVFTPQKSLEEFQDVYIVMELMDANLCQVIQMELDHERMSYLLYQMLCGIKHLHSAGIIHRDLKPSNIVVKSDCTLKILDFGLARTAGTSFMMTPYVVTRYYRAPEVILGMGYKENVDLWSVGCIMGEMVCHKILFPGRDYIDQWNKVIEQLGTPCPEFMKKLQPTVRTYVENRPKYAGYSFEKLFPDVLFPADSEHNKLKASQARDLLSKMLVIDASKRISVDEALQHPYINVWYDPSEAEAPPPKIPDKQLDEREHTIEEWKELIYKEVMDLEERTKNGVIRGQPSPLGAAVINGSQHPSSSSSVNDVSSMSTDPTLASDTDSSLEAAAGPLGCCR

SW-620 [17] = test: Down regulation of CDK1 expression in human SW620 cells after 48 hrs by Western blot analysis; type: functional, cell-based; in short: as §1
[18] = target: Serine/threonine-protein kinase STK11 (Homo sapiens, UniProt Q15831); test: Binding affinity to full length human LKB1 (M1 to Q433 residues) expressed in bacterial expression system by KINOMEscan assay
[19] = target: Phosphatidylinositol 4,5-bisphosphate 3-kinase catalytic subunit alpha isoform (Homo sapiens, UniProt P42336); test: Binding affinity to human PIK3CA (R108 to N1068 residues) expressed in mammalian expression system by KINOMEscan assay
SW-620 [20] = test: Effect on total mTOR expression in human SW620 cells up to 75 uM after 48 hrs by Western blot analysis; type: ADME, cell-based; settings: sw-620, 48 h; in short: as §1
SW-620 [21] = test: Cell cycle arrest in human SW620 cells assessed as accumulation at G1-phase at 50 uM after 48 hrs by propidium iodide staining based flow cytometry (reference value: 40.56%); type: functional
[22] = target: Cyclin-dependent kinase 9 (Homo sapiens, UniProt P50750); test: Inhibition of full length human CDK9 (M1 to F372 residues) expressed in bacterial expression system assessed as residual activity at 5 uM by KINOMEscan assay relative to control
[23] = target: Hepatocyte growth factor receptor (Homo sapiens, UniProt P08581); test: Binding affinity to human MET (D1010 to S1367 residues) expressed in bacterial expression system by KINOMEscan assay
[24] = target: Cyclin-dependent kinase 2 (Homo sapiens, UniProt P24941); test: Inhibition of full length human CDK2 (M1 to L298 residues) expressed in bacterial expression system assessed as residual activity at 5 uM by KINOMEscan assay relative to control
HT-29 [25] = test: Cell cycle arrest in human HT-29 cells assessed as accumulation at G1-phase at 25 uM after 48 hrs by propidium iodide staining based flow cytometry (reference value: 41.86%); type: functional
HT-29 [26] = test: Cell cycle arrest in human HT-29 cells assessed as accumulation at G1-phase at 75 uM after 48 hrs by propidium iodide staining based flow cytometry (reference value: 41.86%); type: functional
[27] = target: Mitogen-activated protein kinase 11 (Homo sapiens, UniProt Q15759); test: Binding affinity to full length human p38beta (M1 to Q364 residues) expressed in bacterial expression system by KINOMEscan assay
Mitogen-activated protein kinase 11, sequence (Q15759 whole entry, the tested form may be a part): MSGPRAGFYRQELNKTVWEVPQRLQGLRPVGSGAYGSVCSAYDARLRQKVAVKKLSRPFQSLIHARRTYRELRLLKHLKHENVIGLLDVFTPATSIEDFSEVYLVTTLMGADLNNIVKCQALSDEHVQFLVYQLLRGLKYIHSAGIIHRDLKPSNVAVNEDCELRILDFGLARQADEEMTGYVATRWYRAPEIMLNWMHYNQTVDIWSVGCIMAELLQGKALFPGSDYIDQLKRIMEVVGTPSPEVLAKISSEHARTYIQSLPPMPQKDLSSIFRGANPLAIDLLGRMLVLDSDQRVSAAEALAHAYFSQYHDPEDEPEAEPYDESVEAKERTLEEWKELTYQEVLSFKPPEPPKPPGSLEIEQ

[28] = target: Glycogen synthase kinase-3 beta (Homo sapiens, UniProt P49841); test: Binding affinity to full length human GSK3B (M1 to T433 residues) expressed in mammalian expression system by KINOMEscan assay
HT-29 [29] = test: Upregulation of p21 expression in human HT-29 cells after 48 hrs by Western blot analysis; type: functional, cell-based
[30] = target: Phosphatidylinositol 4,5-bisphosphate 3-kinase catalytic subunit gamma isoform (Homo sapiens, UniProt P48736); test: Binding affinity to human PIK3CG (S144 to A1102 residues) expressed in mammalian expression system by KINOMEscan assay

CC(C)CN(C(=O)c1cccnc1)c1c2ccccc2c(=O)n2c1[nH]c1ccccc12
Kd [1]: ≥ 5 µM
Activity [2]: 90%
Activity [3]: 65%
Activity (SW-620 [4]): 43.71%
inhibition (SW-620 [5]): Active
Activity [6]: 93%
Activity [7]: 83%
Activity (HT-29 [8]): 31.1%
Activity [9]: 97%
Kd [10]: ≥ 5 µM
Activity (HT-29 [11]): Non-Toxic
Kd [12]: ≥ 5 µM
Activity (HT-29 [13]): 0.3%
Kd [14]: ≥ 5 µM
Activity [15]: 98%
Activity [16]: 69%
Activity (SW-620 [17]): Dose-dependent effect
Kd [18]: ≥ 5 µM
Kd [19]: ≥ 5 µM
Activity (SW-620 [20]): Non-Toxic
Activity (SW-620 [21]): 46.19%
Activity [22]: 87%
Kd [23]: ≥ 5 µM
Activity [24]: 97%
Activity (HT-29 [25]): 42.5%
Activity (HT-29 [26]): 43.36%
Kd [27]: ≥ 5 µM
Kd [28]: ≥ 5 µM
Activity (HT-29 [29]): Dose-dependent effect
Kd [30]: ≥ 5 µM
